# Source: PubChem BioAssay
# PGC1a acetyl inh: modulators of PGC1a acetylation; U2OS PGC1a acetylation, AlphaScreen anti-acetyl-lysine; with virally co-expressed GCN5 acetyltransferase; inhibition, % at 15.6 µM; 350,000 compounds, 0.17% hits; AID 651687;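 active = every replicate shows inhibition of at least 40%; inconclusive = mean inhibition at least 40% but some replicate below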
# PAX8 reporter: PAX8 transcriptional activity inhibition. RMG-I TPO-luciferase reporter, SteadyGlo, 24 h. inhibition, % at 12.6 µM. 360,000 compounds, 1.2% hits. AID 652154;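 active = mean replicate inhibition at least 60% with every replicate also reaching 60%; inconclusive = only one of the two criteria is met; inactive = mean below 60% and not all replicates reaching 60%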;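 note: luciferase light reporting Pax8 driven TPO promoter activity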
# FN deposition inh: fibronectin deposition inhibition; AH1F fibroblasts, Alexa488-fibronectin deposition fluorescence, overnight; inhibition, % at 12.6 µM; AID 743247; 350,000 compounds, 0.086% hits;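 active = mean inhibition across replicates of 30% or more, regardless of how many single replicates reach that level; inconclusive = mean under 30% yet at least half of replicates reach 30%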
#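 Test system: AH1F fibroblast monolayer depositing Alexa488-labelled fibronectin into matrix. Input: 10000 cells per well. Technique: fluorescence, ex 485 nm, em 525 nm. Buffer or medium: DMEM plus 2% serum, read in PBS. Timing: 1 h cell adhesion before compound, then overnight fibronectin incubation. Compound: single dose, pinned. Read-out basis: inhibition from reduced deposited-fibronectin fluorescence.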
# Env fusion inh: HIV envelope-mediated fusion inhibition | inhibition, % at 12.3 µM | 360,000 compounds, 1.1% hits | AID 651610 | HeLa-JRFL Env/CEM21 cell fusion, luciferase;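 active = mean replicate inhibition score of at least 50 and every replicate individually at or above 50; inconclusive = only one of the two criteria met; inactive = mean below 50 and not all replicates reaching 50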
# EWS-Fli inh: EWS/Fli transcriptional activity inhibition; A673 NR0B1-luciferase reporter, viability-normalised; inhibition, % at 12.6 µM; 350,000 compounds, 0.67% hits; AID 651661;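 active = mean inhibition of at least 50% after viability correction, with every replicate also passing that limit; inconclusive = mean reaches 50% but only one of two replicates passes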;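 note: firefly luciferase signal divided by Alamar Blue viability fluorescence both relative to DMSO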
# F508del corr: correctors of CFTR F508del function in bronchial epithelial cells. activity (quench increase), % at 7.58 µM. AID 720511. 350,000 compounds, 0.36% hits. CFBE cells, YFP halide quenching; stimulated with forskolin plus potentiator P3; % fluorescence drop versus neutral controls;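 active = mean added fluorescence quench of at least 8% versus neutral control, with both replicates also reaching 8%; inconclusive = only one of the mean or replicate conditions met; inactive = mean below 8% and not both replicates reaching 8%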;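 note: cells transiently co-express mutant CFTR-F508del with the halide-sensitive YFP; corrector assay measuring rescue of mutant channel to the surface after 24 h compound exposure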
# A number is an active result; . = inactive; ? = inconclusive; / = not tested or not shown; [ ] = dose if it differs, or a comment. Most compounds without a hit are left out; they make up all but 2.3% or so of the library.
SMILES,PGC1a acetyl inh,PAX8 reporter,FN deposition inh,Env fusion inh,EWS-Fli inh,F508del corr
O=C(C[C@@H]1CC[C@@H]2[C@H](COC[C@H](O)CN2C(=O)Nc2ccc(C(F)(F)F)cc2)O1)NC1Cc2ccccc2C1,.,.,.,.,.,.
CCCCOCCCNC(=O)C[C@H]1C[C@@]2(C(=O)OC)C(=C[C@H](COCc3ccccc3)O[C@@H]2C)N(Cc2ccc3c(c2)OCO3)C1=O,/,.,.,.,.,.
O=[N+]([O-])c1ccc2nc(SCc3cn4cc(Cl)ccc4n3)[nH]c2c1,/,.,.,112.4,/,/
CN(C)C(=O)C[C@@H]1CC[C@H]2[C@@H](COC[C@@H](O)CN2CC2CCCCC2)O1,.,.,.,.,.,.
Cc1ccc(Nc2nc(-c3sc(C)nc3C)cs2)cc1,.,.,.,.,.,18.7
C[C@@H]1CN([C@@H](C)CO)C(=O)c2cc(C#Cc3cccnc3)cnc2O[C@H]1CN(C)C(=O)CC1CC1,.,/,.,.,.,.
Cc1ccc(S(=O)(=O)Nc2cccc3c2O[C@@H](CN(C)Cc2ccc(Oc4ccccc4)cc2)[C@@H](C)CN([C@H](C)CO)C3=O)cc1,.,89.5,/,.,.,.
Cc1ccc2c(c1)-c1c(ssc1=S)C(C)(C)N2C(=O)c1ccco1,.,/,.,56.7,/,/
CCOC(=O)Cn1nnnc1CN(CCc1ccccc1)Cc1cc2cc(CC)ccc2[nH]c1=O,.,/,.,119.0,/,/
CCCOc1ccc(/C=C/C(=O)Nc2ccc([N+](=O)[O-])cc2)cc1,/,.,.,68.4,/,/
COc1ccccc1Nc1c2c(nc3ccccc13)CCC2,.,.,.,.,61.9,9.8
Cc1cc(/C=C(\C#N)C(=O)Nc2ccc(F)cc2)c(C)n1-c1ccc(N2CCOCC2)c([N+](=O)[O-])c1,.,/,.,85.5,/,/
COc1cccc(/C=N/NC(=O)c2cc(-c3ccccn3)nc3ccccc23)c1O,.,68.3,.,.,.,.
CCN(C(=O)CCS(=O)(=O)c1cc2c(cc1Cl)NC(=O)CO2)c1ccccc1,.,.,.,72,.,.
Cc1cc(N2CCN(C)CC2)nc2ccc(NC(=S)N3CCCCC3)cc12,.,.,.,.,.,.
Cc1cc(-c2ccccc2)n(-c2cc(N/N=C/c3ccccc3O)ncn2)n1,.,71.1,.,.,/,/
CC(C)C#Cc1ccc([C@H]2[C@H]3CN(C(=O)NC4CCCCC4)CC(=O)N3[C@H]2CO)cc1,/,/,.,/,.,.
C[C@@H]1CN([C@@H](C)CO)C(=O)c2cc(NC(=O)Nc3ccc(F)cc3)ccc2O[C@H]1CN(C)S(=O)(=O)c1ccccc1,.,.,/,/,.,.
CC(=O)Nc1cccc(-c2ccnc3c2CC(C(=O)NCc2cccs2)O3)c1 (stereo unspecified),.,.,.,.,72,.
Cc1ccc(-c2cn(-c3ccccc3)c3[n+]2CCCS3)cc1,.,79.0,.,.,.,/
O=C(C[C@H]1CC[C@H]2[C@@H](COC[C@H](O)CN2C(=O)Nc2ccc(C(F)(F)F)cc2)O1)NC1Cc2ccccc2C1,.,73.6,.,.,.,.
CCC(=O)N1CCC2(CC1)CN(S(=O)(=O)c1ccccc1)[C@H](CO)c1[nH]c3cc(OC)ccc3c12,.,/,/,/,.,.
CCOC(=O)[C@]12CCCC=C1N(CCC1=CCCCC1)C(=O)[C@H](CC(=O)NCc1ccc(OC)c(OC)c1)C2,/,.,.,71,.,.
CC(C)CC#Cc1ccc2c(c1)O[C@@H](CN(C)Cc1ccc(F)cc1)[C@H](C)CN([C@@H](C)CO)S2(=O)=O,.,.,/,.,.,.
C[C@@H]1CN([C@H](C)CO)C(=O)c2c(c3ccccc3n2C)-c2ccccc2CO[C@@H]1CN(C)C(=O)Nc1cccc(F)c1,.,/,.,/,.,.
SMILES,PGC1a acetyl inh,PAX8 reporter,FN deposition inh,Env fusion inh,EWS-Fli inh,F508del corr
COc1cccc(CNc2nc3cc(-c4cccc(Cl)c4)sc3c(=O)n2C)c1OC,/,.,.,.,.,.
CC(C)c1ccc(-n2c(-c3ccccc3)c[n+]3c2CCc2ccccc2-3)cc1,.,89.6,.,.,58.6,.
Cc1noc(C)c1S(=O)(=O)Nc1ccc2c(c1)CC(=O)N([C@@H](C)CO)C[C@@H](C)[C@H](CN(C)S(C)(=O)=O)O2,.,.,/,.,.,.
O=C(NC1CCCCC1)c1n[nH]c2c1CCCCC2,/,.,.,69,79,.
NS(=O)(=O)c1ccc(CCNc2nn3c(-c4cccc(OC(F)(F)F)c4)cnc3s2)cc1,/,?,.,.,.,13.7
COCC#Cc1cnc2c(c1)C(=O)N([C@@H](C)CO)C[C@@H](C)[C@@H](CN(C)S(=O)(=O)c1ccccc1)O2,.,/,.,.,.,.
NC(=S)n1[nH]c(-c2ccc([N+](=O)[O-])cc2)c(N=Nc2ccc(O)cc2)c1=O,.,.,.,.,/,/
COc1cc(C(=O)N2CCN(c3ncnc4sc(C)c(C)c34)CC2)cc(OC)c1OC,.,/,.,81.7,/,/
C[C@H](CO)N1C[C@H](C)[C@@H](CN(C)C)OCCCC[C@H](C)Oc2ccc(NS(C)(=O)=O)cc2C1=O,.,.,.,.,.,.
O=[N+]([O-])c1ccc(Nc2ccc(N3CCOCC3)cc2)c([N+](=O)[O-])c1,.,90,/,.,.,.
CC(C)c1ccc(NC(=O)CSc2nc3ccsc3c(=O)n2Cc2ccc(C(=O)O)cc2)cc1,59.0,.,.,.,/,.
Oc1ccccc1N=N/C(=N/Nc1ccccc1O)c1ccccc1,/,.,.,.,.,.
CCn1c2ccccc2c2cc(/C=N/n3cn[nH]c3=S)ccc21,41.6,/,.,.,/,/
O=C(Nc1ccc(F)cc1)N[C@H]1CC[C@H](CCNC(=O)c2cc(Cl)cc(Cl)c2)O[C@H]1CO,.,87,/,.,.,.
COc1ccccc1NC(=O)N1C[C@H]2[C@@H](c3ccccc31)[C@@H](CO)N2C(=O)C1CC1,.,.,.,/,.,.
CCN(CC)c1ccc(/C=N/NC(=O)c2ccco2)c(O)c1,.,.,.,.,.,34.6
